Type in all cases: cell-based
The test system of assay [1] is F11. As to the kind of experiment: Blockade of delayed rectifier potassium channel in mouse rat hybrid F11 cells at 90 uM by whole-cell patch clamp technique. A digest of the protocol:
(§1)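 F11 cells (mouse neuroblastoma N18TG-2 × rat DRG) grown in DMEM with 4.5 g/L glucose and 10% FCS at 37 °C, 5% CO2, and plated about 24 h before recording. Whole-cell clamp with compensated capacitance and series resistance. Pipette: K-aspartate 130 mM, EGTA 10 mM, MgATP 1 mM, pCa 7. Cells perfused with low-K physiologic solution; step to 60 mV from −60 mV holding; TEA-isolated current. Drug applied by perfusion, DMSO 1:2000 final.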
(In general: In patch-clamp work, channel activity is measured electrically.)

Assay [2] concerns F11. Nature of the assay: Blockade of delayed rectifier potassium channel in mouse rat hybrid F11 cells at 45 uM by whole-cell patch clamp technique. The procedure, abridged: as §1
In assay [3] the test system is F11. Nature of the assay: Blockade of inward rectifier potassium channel in mouse rat hybrid F11 cells at 45 uM by whole-cell patch clamp technique.
Assay [4] has as its system F11. Nature of the assay: Blockade of sodium channel in mouse rat hybrid F11 cells by whole-cell patch clamp technique. A digest of the protocol: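 F11 cells (mouse neuroblastoma N18TG-2 × rat DRG hybrid) grown in DMEM with 4.5 g/L glucose and 10% FCS at 37 °C, 5% CO2. Cells were plated and incubated about 24 h before whole-cell recording. Pipette solution was K-aspartate based at pCa 7 with 1 mM MgATP. Compounds came from 300 mM DMSO stocks, with DMSO at 1:2000 final, and were delivered by local perfusion. Capacitance and series resistance were compensated 85–95%.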

Assay [5] concerns F11. Nature of the assay: Blockade of delayed rectifier potassium channel in mouse rat hybrid F11 cells at 36 uM by whole-cell patch clamp technique. The procedure, abridged: as §1
Assay [6] has as its system F11. Nature of the assay: Blockade of inward rectifier potassium channel in mouse rat hybrid F11 cells at 36 uM by whole-cell patch clamp technique.

SMILES strings stand for the structures. The source made the active and inactive calls. No cut-off for these calls is given here.

The compound `COc1cc(O)cc(CCc2ccc(O)cc2)c1` showed an Activity in the assay with F11 [1] of 69%.

As for `CC(C)=CCc1c(O)cc(CCc2ccc(O)cc2)cc1O`, the Activity in the assay with F11 [2] is 74%; in the assay on F11 [3] it was 50.1%.

For `COc1ccc(CCc2cc(OC)cc(OC)c2)cc1`, in the assay with F11 [1], the Activity was 38.6%.

In the assay on F11 [1], `COc1ccc(/C=C\c2cc(O)cc(O)c2)cc1` had an Activity of 70.4%. In addition, in the assay with F11 [4], the result was Active.

Regarding `CC(C)=CCOc1cc(O)cc(CCc2ccc(O)cc2)c1`, the Activity in the assay with F11 [5] turned out to be 55.5%; in the assay with F11 [6], 53.7%.

For `COc1ccc(CCc2cc(O)cc(O)c2)cc1`, the Activity with F11 [1] turned out to be 89.4%. Further, the outcome with F11 [4] was Active.

In turn, `c1ccc(COc2ccc(CCc3cc(OCc4ccccc4)cc(OCc4ccccc4)c3)cc2)cc1` returned an Activity in the assay on F11 [1] of 57%.

On to `Oc1cc(O)cc(CCc2ccc(OCc3ccccc3)cc2)c1`, for which, in the assay on F11 [1], the Activity was found to be 89%.

On to `Oc1ccc(CCc2cc(O)cc(OCc3ccccc3)c2)cc1`, for which the Activity in the assay on F11 [1] came out at 89%.

The compound `Oc1cc(CCc2ccc(OCc3ccccc3)cc2)cc(OCc2ccccc2)c1` gave an Activity in the assay on F11 [1] of 50%.

In the assay with F11 [1], `Oc1ccc(CCc2cc(O)cc(O)c2)cc1` came in with an Activity of 52%.

`Oc1ccc(/C=C/c2cc(O)cc(O)c2)cc1`: in the assay with F11 [1], the Activity stood at 42.9%.

Source of the values: ChEMBL document CHEMBL1146504, “Resveratrol derivatives and their role as potassium channels modulators” (J Nat Prod, 2004).
